Most compounds without a hit are left out; they make up all but 2.1% or so of the library.
STEP inh: blocks human striatal-enriched tyrosine phosphatase; P54829; recombinant STEP, OMFP fluorogenic substrate, fluorescence; inhibition, % at 20 µM; actives 0.25% (n = 360,000); AID 588621;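 active = inhibition at 20 µM, scaled per plate between control wells, above about 37%, limit read from the data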;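 also: 0% = DMSO with enzyme and substrate and 100% = substrate only without enzyme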
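Material: STEP (striatal-enriched tyrosine phosphatase) enzyme, cell-free; Compound dosing: 20 µM single dose in 1% DMSO; Technique: fluorescence read at 480 nm ex / 540 nm em; Times: reaction 20 min, ambient temperature; Medium: 50 mM Bis-Tris pH 6.0 with 2.5 mM DTT and 0.005% Tween 20; Also added: OMFP at 25 µM.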
GRK2 inh: inhibitors of human GRK2 displacing RNA aptamer. P25098. bead flow cytometry, FAM-aptamer displacement from GRK2. inhibition of aptamer binding, % at 10 µM. actives 0.59% (n = 330,000). AID 488847;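 active = inhibition of aptamer binding above 40%, roughly 3 SD of noise, on plates passing a quality check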;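 also: median bead fluorescence of bound FAM aptamer so fluorescent compounds give negative values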
SUMO1 PPI mod: SUMO1-SIM interaction modulation; actives 0.33% (n = 360,000); AID 602429; inhibition, % at 20 µM; P63165; SUMO1 binding to a labelled peptide, TR-FRET, 1 h; in the data active = inhibition above about 37%
Target sequence (P63165 whole entry, looked up): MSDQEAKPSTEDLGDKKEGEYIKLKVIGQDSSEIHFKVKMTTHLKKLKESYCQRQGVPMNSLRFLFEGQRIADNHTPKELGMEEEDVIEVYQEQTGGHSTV
Scp1 inh: blocks human Scp-1 phosphatase activity; inhibition, % at 20 µM; actives 0.88% (n = 340,000); Recombinant Scp1, phosphopeptide, malachite green phosphate absorbance; Q9GZU7; AID 493091;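 active = inhibition above about 50% at 20 µM, limit read from the data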;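 also: plate controls were DMSO wells with enzyme for no effect and wells lacking enzyme for full effect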
Target sequence (Q9GZU7 76-261 limits assumed): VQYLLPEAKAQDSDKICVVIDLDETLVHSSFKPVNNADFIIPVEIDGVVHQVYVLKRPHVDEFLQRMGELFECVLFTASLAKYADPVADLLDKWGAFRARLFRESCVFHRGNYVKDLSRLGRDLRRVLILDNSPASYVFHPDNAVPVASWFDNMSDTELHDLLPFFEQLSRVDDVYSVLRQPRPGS
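Assay system: SCP-1 catalytic fragment, aa 76-261 | Buffer or medium: Tris acetate buffer pH 5.5 with MgCl2 and Tween-20 | Compound: One concentration, 20 µM, with 1.0% DMSO | Also added: Phospho 17-mer peptide substrate | Signal: Absorbance at 630 nm | Incubation: 45 min enzyme reaction at room temperature | Measure: % inhibition of SCP-1 phosphate liberation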
LMPTP inh: LMPTP (human) inhibition; P24666; recombinant LMPTP-A, OMFP fluorogenic substrate, fluorescence intensity; inhibition, % at 20 µM; actives 0.22% (n = 360,000);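 active = compounds that cut the enzyme signal by at least half of the control window in the single-dose screen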;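 also: plate controls were DMSO wells with enzyme plus substrate for no effect and substrate without enzyme for full effect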
Target sequence (P24666 whole entry, looked up): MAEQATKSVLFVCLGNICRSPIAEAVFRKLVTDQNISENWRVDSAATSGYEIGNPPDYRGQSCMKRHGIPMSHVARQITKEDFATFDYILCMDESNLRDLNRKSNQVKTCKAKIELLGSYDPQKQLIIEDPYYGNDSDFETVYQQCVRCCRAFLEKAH
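Test system – LMPTP-A enzyme · Amount – LMPTP-A at 0.625 nM final in the reaction · Buffer or medium – Bis-Tris pH 6.0, DTT, detergent · Reagent – OMFP 400 µM · Doses – single 20 µM dose · Schedule – reaction 50 min, room temperature, dark · Detection – fluorescence intensity of OMFP turnover product · Evaluation – percent inhibition versus substrate-only and uninhibited controls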
DNMT1 inh: DNMT1 (human) enzyme inhibition. P26358. inhibition (reported as % activation of signal), % at 10 µM. DNMT1 molecular beacon, Hinp1I cleavage, fluorescence. actives 0.83% (n = 360,000); in the data active = inhibition above about 50%
STEP inh conf: confirmation of human STEP phosphatase inhibitors | shares compounds with STEP inh | recombinant STEP, OMFP fluorogenic substrate, fluorescence | inhibition, % at 20 µM | actives 32% (n = 520) | AID 623866; call rule not given here;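 also: 0% = enzyme with substrate plus DMSO and 100% = substrate without enzyme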
The depositor's hits bear a star; . = no result given.

SMILES	STEP inh	GRK2 inh	SUMO1 PPI mod	Scp1 inh	LMPTP inh	DNMT1 inh	STEP inh conf
Cc1ccccc1CCNC(=O)Cn1nc(C)c2c(C)n(-c3ccccc3)nc2c1=O	-0.6	1.0	3.1	-6.9	5.8	2.3	.
NC(=O)NC(=O)COC(=O)c1ccc(OC(F)(F)F)cc1	0.2	0.0	-2.3	0.7	-0.2	2.2	.
S=C(NCCCN1CCOCC1)Nc1ccc(-c2nc3ccccc3[nH]2)cc1	64.7*	1.0	3.9	-4.7	0.5	-10.0	40.0*
Cc1ccc(C(=O)N/N=C\c2ccc(OC(=O)c3cccc(F)c3)cc2)cn1	82.1*	2.0	4.3	7.6	61.7*	2.7	-5.4
Cc1ccc(C(=O)N/N=C/c2ccc(-c3ccccc3[N+](=O)[O-])o2)cn1	3.9	0.0	1.2	-7.3	0.1	-22.9	.
O=c1[nH]c(/C=C\c2cccs2)nc(O)c1[N+](=O)[O-]	-0.8	1.0	0.1	29.2	3.2	21.6	.
Cc1cc(C)nc(SCC(=O)NCc2ccco2)n1	-1.4	4.0	1.8	7.2	-4.8	5.0	.
Cc1csc(=O)n1CCC(=O)OCC(=O)NNC(=O)c1ccc(Cl)cc1	48.8*	.	2.6	4.4	0.4	-3.7	1.5
S=C(NCCc1ccccc1)Nc1c(Cl)cccc1Cl	95.7*	0.0	-3.9	17.1	1.0	1.1	50.5*
OCCN1CCN(C(=S)c2ccc(Br)cc2)CC1	84.0*	0.0	-1.6	2.2	-1.2	1.2	39.5*
CN(C)S(=O)(=O)NCC1CCCN(Cc2cc3ccccc3s2)C1 (stereo not drawn)	-2.2	1.0	2.1	-2.0	-1.9	0.1	.
O=C1c2c(O)cccc2C(C2OC(CO)[C@@H](O)[C@H](O)[C@H]2O)c2cc(CO)cc(O)c21 (stereo partly drawn)	-0.5	2.0	-21.7	-2.3	2.4	-4.9	.
COC(=O)c1c(NC(=O)Cc2ccccc2)sc2c1CC(C)(C)NC2(C)C	50.7*	0.0	0.6	-0.2	-0.5	0.6	20.3
Cc1ccc(N(CC(=O)N/N=C/c2cccs2)S(C)(=O)=O)cc1	121.4*	1.0	-3.8	-1.4	0.1	-2.5	-6.6
CSc1ccc(C(=S)N2CCN(CCO)CC2)cc1	53.9*	1.0	0.3	-2.7	0.1	-2.7	29.0
CN=c1scc(C)n1/N=C/c1ccc(O)cc1	-1.3	2.0	-7.7	-4.5	0.7	-13.5	.
CCCC(=O)Nc1cc(-c2nn(C)c(=O)c3ccccc23)ccc1N1CCOCC1	42.1*	0.0	-2.1	23.1	-2.0	9.5	8.7
O=c1cc(CSc2nc3ccccc3c(=O)[nH]2)c2ccc(O)cc2o1	0.8	.	14.1	-1.2	0.9	1.3	.
O=S(=O)(c1ccccc1)N1CCN(C(=S)NCCCN2CCOCC2)CC1	48.7*	2.0	0.7	4.8	-3.5	1.7	14.1
COCCCN(C(=S)Nc1c(C)cc(C)cc1C)C(C)c1ccccn1 (stereo not drawn)	46.4*	0.0	0.0	-2.9	-2.4	2.6	24.8*
CCC(CC)c1nnc(NC(=O)c2cc(C(=O)OC)cc([N+](=O)[O-])c2)s1	97.4*	2.0	-16.6	-9.0	1.5	7.1	69.1*
CCOC(=O)c1c(N)n(C2CC(C)(C)NC(C)(C)C2)c2nc3ccccc3nc12	0.1	0.0	-10.3	-5.5	2.9	28.7	.
Cc1cc(NC(=O)CSc2nnc(CNC(=O)c3c(F)cccc3F)o2)no1	-2.1	0.0	-0.2	4.0	-0.8	0.4	.
NS(=O)(=O)c1ccc(NC(=S)NC2CCCCC2)cc1	59.7*	0.0	-0.1	0.6	-0.2	0.0	24.0
O=C(Nc1nc2ccccc2s1)C1CC(=O)N(c2ccccc2)C1 (stereo not drawn)	-3.5	6.0	-0.2	-4.3	-0.1	-0.2	.
SMILES	STEP inh	GRK2 inh	SUMO1 PPI mod	Scp1 inh	LMPTP inh	DNMT1 inh	STEP inh conf
COc1cc2c(cc1OC)C(O)=CC(=O)C2=O	5.2	.	-31.2	.	0.1	-7.6	.
O=C(Nc1nc(-c2ccc3c(c2)Cc2ccccc2-3)cs1)c1ccccc1	47.2*	0.0	-7.1	-1.8	-0.8	25.8	2.3
CCCN(CC(=O)Nc1ccccc1OC)C(=O)Cc1ccc2c(c1)CCC2	71.4*	7.0	-0.1	-4.9	-0.1	-3.2	45.8*
COc1cc(C(=O)NNC(=O)C2CC=CCC2C(=O)O)cc(OC)c1OC (stereo not drawn)	118.7*	2.0	3.0	-4.6	0.9	1.6	10.4
O=C(CC(=O)c1cccc([N+](=O)[O-])c1)Nc1ccccc1Cl	120.1*	2.0	-12.1	-7.0	-1.5	-4.0	-0.2
O=C(O)CN1C(=O)/C(=C\c2ccccc2OCc2ccc(Cl)cc2)SC1=S	10.0	2.0	-4.7	9.0	2.2	2.8	.
CN1CCN(C2=NC(=O)/C(=C/c3ccccc3OS(=O)(=O)c3ccccc3)S2)CC1	46.6*	0.0	-25.4	-6.2	-1.8	-3.0	22.5
CCOC(=O)C(=N/O)/C(C)=N/NC(=O)C(=O)Nc1cc(Cl)ccc1Cl	50.7*	2.0	3.0	-6.9	0.5	-6.2	8.1
COc1ccc(/C=C2/SC(=O)N(CCC(=O)Nc3ccc(C)cc3)C2=O)cc1OC	.	0.0	.	.	.	.	.
COc1ccc(Cl)cc1NC(=S)N(CCCN1CCOCC1)Cc1cn(C)c2ccccc12	94.5*	0.0	3.3	-1.7	-4.0	-9.4	48.2*
O=C(Nc1nnc(-c2ccc(Cl)cc2)o1)c1nc2ccccc2s1	72.1*	2.0	6.8	-9.8	15.1	-12.2	5.2
CCn1c(SCC(=O)Nc2cccc(NC(C)=O)c2)nnc1-c1ccco1	1.7	2.0	-3.9	0.1	-0.5	0.0	.
CNC(=S)Nc1ccccc1-c1ccccc1	41.0*	0.0	1.1	-4.1	-2.2	10.5	5.8
Cc1cc([N+](=O)[O-])ccc1NC(=O)Cc1ccc(F)cc1	117.4*	0.0	-10.3	-5.5	-1.2	-0.7	1.3
O=C1CCC(C(=O)N2CCCO2)CN1Cc1cccc(C(F)(F)F)c1 (stereo not drawn)	-0.7	.	1.5	-1.6	-0.3	0.3	.
Cc1cccc(NC(=O)CNC(=O)CN2C(=O)NC(C)(CCC(C)C)C2=O)c1C (stereo not drawn)	-1.7	.	-5.1	-0.7	-0.6	1.8	.
O=C(N/N=C/C(Cl)=C/c1ccc([N+](=O)[O-])cc1)C(=O)Nc1cccc(C(=O)O)c1	46.3*	0.0	-4.5	12.3	0.4	-3.8	4.0
CC(C)c1ccc(N2C(=O)C(Cl)=C(N3CCOCC3)C2=O)cc1	42.2*	0.0	-26.8	-7.1	0.8	-0.3	-7.1
Cc1c(C(=O)N2CCOCC2)c(S(=O)(=O)Nc2cccc(C#N)c2)c(C)n1C	-3.2	0.0	2.0	-6.3	-0.4	-0.2	.
